The results in this text go back to ChEMBL document CHEMBL4680229, “Design, synthesis and bioactivity study of N-salicyloyl tryptamine derivatives as multifunctional agents for the treatment of neuroinflammation” (Eur J Med Chem, 2020).

Activity calls are given as the source filed them. The calls are words filed in the database; no cut-off is given here.

In data set [1] the target is Prostaglandin G/H synthase 1 (Homo sapiens) (UniProt P23219). Nature of the data set: Inhibition of human COX1 assessed as reduction in PGF2alpha formation using arachidonic acid as substrate incubated for 10 mins by ELISA. For orientation: ELISA stands for enzyme-linked immunosorbent assay.
Data set [2] can be described thus: Induction of apoptosis in LPS-induced hippocampal neuroinflammatory Kunming mouse model at 50 mg/kg, ip administered bid for 6 days by Nissl staining based microscopic method. In kind it is organism-based. The note with it: in vivo, 144 h, time 6 day. A digest of the protocol: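 Male Kunming mice (8 weeks, 20–25 g, n = 10/group) were anaesthetised with i.p. chloral hydrate, then given LPS (3 μL of 10 mg/mL) into the lateral ventricle at 0.5 μL/min; sham mice received 3 μL saline. Compound was then given i.p. at 50 mg/kg in saline with 1% methyl cellulose for six consecutive days. Behaviour and deaths were recorded, and hippocampal slices were Nissl-stained.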

The target of data set [3] is Prostaglandin G/H synthase 2 (Homo sapiens) (UniProt P35354). Nature of the data set: Inhibition of human COX2 assessed as reduction in PGF2alpha formation using arachidonic acid as substrate incubated for 10 mins by ELISA.
Chain of Prostaglandin G/H synthase 2 (Homo sapiens) (P35354 whole entry, looked up): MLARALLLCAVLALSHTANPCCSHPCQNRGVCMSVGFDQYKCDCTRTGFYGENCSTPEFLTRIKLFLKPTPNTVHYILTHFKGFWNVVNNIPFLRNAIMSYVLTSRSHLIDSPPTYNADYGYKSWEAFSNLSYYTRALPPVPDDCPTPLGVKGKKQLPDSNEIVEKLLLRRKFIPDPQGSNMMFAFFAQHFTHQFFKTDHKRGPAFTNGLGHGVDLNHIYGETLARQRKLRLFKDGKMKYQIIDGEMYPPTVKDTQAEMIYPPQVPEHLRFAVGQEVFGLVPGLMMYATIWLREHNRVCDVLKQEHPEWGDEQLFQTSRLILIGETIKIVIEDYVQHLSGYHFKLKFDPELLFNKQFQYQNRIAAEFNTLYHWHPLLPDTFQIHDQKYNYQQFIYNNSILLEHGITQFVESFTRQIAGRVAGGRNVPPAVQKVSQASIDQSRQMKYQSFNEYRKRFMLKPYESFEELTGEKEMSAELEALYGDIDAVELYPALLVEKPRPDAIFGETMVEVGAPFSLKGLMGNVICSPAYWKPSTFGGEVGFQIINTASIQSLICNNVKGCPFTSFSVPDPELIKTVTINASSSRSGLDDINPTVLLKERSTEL
In a further data set the test system is Mus musculus. Description: Antiinflammatory activity against LPS-induced hippocampal neuroinflammatory Kunming mouse model assessed as reduction in GFAP level in hippocampus at 50 mg/kg, ip administered bid for 6 days by DAPI staining based microscopic method. The format is functional, organism-based. The note with it: time 6.0 day.
Data set [4] in a line: Antioxidant activity assessed as DPPH radical scavenging activity incubated for 30 mins. In kind it is functional. A digest of the protocol: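 Compound in ethanol at 2.5–40 μM final, mixed 1:1 with 700 μmol/L ethanolic DPPH; 30 min in the dark at room temperature, absorbance at 515 nm. Serotonin used as standard; EC50 from three independent experiments.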
(The DPPH test is a chemical assay of radical scavenging.)

Data set [5] is described as follows: Half life in Sprague-Dawley rat at 50 mg/kg, ip up to 24 hrs by LC-MS analysis. The note with it: in vivo. In kind it is ADME, organism-based. A digest of the protocol: (§1)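 Male Sprague-Dawley rats, six per group, single 50 mg/kg intraperitoneal dose; parameters derived by non-compartmental analysis using the linear trapezoidal method; mean ± SD, n = 6.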
The nature of data set [6]: Cmax in Sprague-Dawley rat at 50 mg/kg, ip up to 24 hrs by LC-MS analysis. More on the design: route intraperitoneal, dose 50 mg/kg, time <=24. The note with it: in vivo. In kind it is ADME, organism-based. A digest of the protocol: as §1
Data set [7] in a line: Tmax in Sprague-Dawley rat at 50 mg/kg, ip up to 24 hrs by LC-MS analysis. The note with it: in vivo. The format is ADME, organism-based. A digest of the protocol:
as §1

The test system of data set [8] is BV-2. Nature of the data set: Cytotoxicity against mouse BV-2 cells assessed as reduction in cell viability after 24 hrs by MTT assay. In kind it is cell-based. The note with it: BV-2, 24 h. A digest of the protocol: (§2)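 C6 or BV2 cells seeded at 1–5×10^5 per well; after 12 h exposed to 0, 6.25, 12.5, 25, 50 or 100 μM (final, DMSO <0.4%) for 24 h. MTT added for 4 h, dissolved in DMSO, read at 570 nm. IC50 as mean of three independent experiments run in triplicate.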
On the technique in general: Formazan colour is commonly taken as a measure of viable cells.

Data set [9] can be described thus: Inhibition of LPS-induced NO production in mouse BV-2 cells incubated for 24 hrs by Griess reagent based assay. The note with it: BV-2, 24 h. The format is functional, cell-based. A digest of the protocol:
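BV2 cells at 5×10^5 cells/mL, LPS 1 μg/mL plus compound at 2.5–40 μM final for 24 h. Supernatant nitrite measured with Griess reagent for 15 min at room temperature in the dark, 540 nm, against a NaNO2 standard curve; IC50 from three repeats.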

Data set [10] deals with BV-2. Nature of the data set: Antiinflammatory activity against LPS-induced mouse BV-2 cells assessed as increase in IL-10 production at 40 uM after 24 hrs by ELISA. The format is functional, cell-based. A digest of the protocol: (§3)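 BV2 cells at 5×10^5 cells/mL stimulated with LPS 1 μg/mL; compound at 10, 20 or 40 μM final for 24 h, DMSO in blanks. Supernatant TNF-α and IL-10 measured by sandwich ELISA and PGE2 by competitive ELISA, OD at 450 nm; at least three independent experiments.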

Another data set is filed under the species Homo sapiens. Description: Selectivity index, ratio of IC50 for inhibition of human COX1 to IC50 for inhibition of human COX2.
For data set [11], the system named is BV-2. Nature of the data set: Antiinflammatory activity against LPS-induced mouse BV-2 cells assessed as decrease in INOS protein expression at 40 uM after 24 hrs by Western blot analysis relative to control. In kind it is functional. Set-up: scale not given: the % may be the effect or the level left. A digest of the protocol: (§4)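 BV2 cells in DMEM with 10% FBS; LPS 1 μg/mL plus compound at 10, 20 or 40 μM final for 24 h. Lysates in RIPA with 1 mM PMSF; 30 μg protein on 8% SDS-PAGE and blotted for iNOS and COX-2, GAPDH as reference; ECL detection and densitometry; at least three independent experiments.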

Data set [12] concerns BV-2. Description: Inhibition of LPS-induced TNFalpha production in mouse BV-2 cells after 24 hrs by ELISA. In kind it is functional, cell-based. The note with it: dose 10-40 µM. A digest of the protocol: as §3
Data set [13] relates to BV-2. Description: Antiinflammatory activity against LPS-induced mouse BV-2 cells assessed as decrease in ROS production at 10 to 40 uM after 6 hrs by DCFH-DA fluorescence probe based flow cytometric analysis. In kind it is functional, cell-based. The note with it: dose 10-40 µM. A digest of the protocol:
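BV2 cells with LPS 1 μg/mL and compound at 10, 20 or 40 μM for 6 h, then DCFH-DA 20 μM final for 30 min at 37 °C. Washed in cold PBS and read by flow cytometry, excitation 485 nm and emission 530 nm.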

For data set [14], the system named is C6. Nature of the data set: Antiinflammatory activity against LPS-induced rat C6 cells assessed as decrease in GFAP protein expression at 20 uM after 24 hrs by DAPI staining based confocal laser microscopic method. In kind it is functional, cell-based. A digest of the protocol: (§5)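 Cells on glass slides with compound at 20 μM final for 24 h: C6 with LPS 10 μg/mL stained for GFAP, BV2 with LPS 1 μg/mL stained for Iba-1. Fixed in 4% paraformaldehyde, blocked in 1% BSA/0.3% Triton X-100, primary antibody 1:100 overnight at 4 °C, secondary 1:200, DAPI mount, confocal imaging. Intensity given as % of LPS group, n = 3.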

Data set [15] relates to BV-2. Nature of the data set: Antiinflammatory activity against LPS-induced mouse BV-2 cells assessed as decrease in iba-1 protein expression at 20 uM after 24 hrs by DAPI staining based confocal laser microscopic method. The format is functional, cell-based. A digest of the protocol:
as §5

In data set [16] the test system is BV-2. Description: Antiinflammatory activity against LPS-induced mouse BV-2 cells assessed as decrease in COX2 protein expression at 40 uM after 24 hrs by Western blot analysis. The format is functional, cell-based. A digest of the protocol:
as §4

The test system of data set [17] is C6. Nature of the data set: Inhibition of LPS-induced NO production in rat C6 cells incubated for 24 hrs by Griess reagent based assay. The format is functional, cell-based. The note with it: C6, 24 h. A digest of the protocol:
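C6 cells at 5×10^5 cells/mL, LPS 10 μg/mL plus compound at 2.5–40 μM final for 24 h. Nitrite measured with Griess reagent at 540 nm against a NaNO2 standard; IC50 from three repeats.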

In data set [18] the test system is C6. Nature of the data set: Inhibition of LPS-induced TNFalpha production in rat C6 cells after 24 hrs by ELISA. The format is functional, cell-based. The note with it: dose 10-40 µM. A digest of the protocol: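 C6 cells at 5×10^5 cells/mL stimulated with LPS 10 μg/mL; compound at 10, 20 or 40 μM final for 24 h. Supernatant TNF-α measured by sandwich ELISA at 450 nm; at least three independent experiments.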

The test system of data set [19] is C6. Nature of the data set: Cytotoxicity against rat C6 cells assessed as reduction in cell viability after 24 hrs by MTT assay. The note with it: C6, 24 h. In kind it is cell-based. A digest of the protocol:
as §2

As usually defined, the IC50 is the concentration that inhibits the measured activity by half. For the compound `O=C(O)c1ccccc1O` [SALICYLIC ACID], the IC50 in [1] and in data set [3] was greater than 40 µM throughout. In addition, in data set [2], the Activity result was “Toxic”. For the same compound, the outcome with Mus musculus was Active.

The term EC50 denotes the concentration giving half of the maximal effect. As usually defined, the half-life is how long it takes for the measured level to halve. As usually defined, the Cmax is the highest concentration seen after dosing. For orientation: Tmax means the time from dosing to the highest level. As to `COc1ccc2[nH]cc(CCNC(C)=O)c2c1` [MELATONIN], the Activity entry in [2] is “Toxic”. In addition, the concentration for a half-maximal effect (EC50) in data set [4] was greater than 40 µM. The half-life in data set [5] is 32.4 min. The same compound gave a Cmax in data set [6] of 1150 ng/mL. Moreover, the Tmax in data set [7] was 11.4 min.

Take `O=C(NCCc1c[nH]c2ccccc12)c1ccccc1Nc1ccccc1`: the IC50 was 0.47 µM in [1]; greater than 100 µM with BV-2 [8]; 25.9 µM in data set [9]; 2.62 µM in data set [3]; 15.3 µM with C6 [17]; 115 µM with C6 [19]. In addition, in data set [4], the EC50 is greater than 100 µM. In addition, the outcome with BV-2 [10] was inactive. In addition, the Ratio IC50 in the data set listed under Homo sapiens is 0.18. Moreover, the Activity in the data set on BV-2 [11] was 66%. Moreover, the inhibition entry in the data set on BV-2 [12] and in the data set with C6 [18] was “Dose-dependent effect” in each case. The outcome in the data set with BV-2 [13], in the data set on C6 [14], in the data set on BV-2 [15] and with BV-2 [16] was Active.
